Results published in ChEMBL document CHEMBL1128260, “3-deaza- and 7-deaza-5'-noraristeromycin and their antiviral properties” (1995).
Converted amounts (≈) assume the structure as drawn.

How the values were obtained:
Format in all cases: functional
HEL [1] = experiment: The minimum inhibitory concentration required to reduce VZV(YS) virus induced cytopathicity by 50% was measured on HEL cells; conditions: Homo sapiens
Outline: (§1)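 Confluent cell monolayers in microtiter trays were inoculated with 100 CCID50 of virus and allowed 1 h adsorption, then residual virus was removed. Cultures were incubated with varying compound concentrations (400, 200, 100, ... µg/mL). Cytopathicity was scored once it was complete in the untreated infected controls. The value is the concentration reducing virus-induced cytopathicity by 50%.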

CCRF-CEM [2] = experiment: The minimum inhibitory concentration required to reduce HIV-1(IIIB) virus induced cytopathicity by 50% was measured on CEM cells; conditions: Homo sapiens
Outline: (§2)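 CEM cells at 250,000-300,000 cells/mL were infected with HIV-1 (IIIB) or HIV-2 (ROD) at 100 CCID50/mL. The infected suspension was added to serial compound dilutions and incubated 4 days at 37 °C. Cultures were then examined for syncytium (giant cell) formation, and the 50% inhibitory concentration was recorded.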

Vero [3] = experiment: The minimum inhibitory concentration required to reduce Parainfluenza virus type 3(ATCC VR-93) induced cytopathicity by 50% in Vero cells; conditions: Chlorocebus sabaeus; outline: as §1
E6SM [4] = experiment: The minimum inhibitory concentration required to reduce TK-HSV-1(VMW 1837) virus induced cytopathicity by 50% in E6SM cells; conditions: Homo sapiens; outline: as §1
HEL [5] = experiment: The minimum inhibitory concentration required to reduce TK-VZV(07-1) virus induced cytopathicity by 50% was measured on HEL cells; conditions: Homo sapiens; outline: as §1
CCRF-CEM [6] = experiment: The minimum inhibitory concentration required to reduce HIV-2(ROD) virus induced cytopathicity by 50% was measured on CEM cells; conditions: Homo sapiens; outline: as §2
MDCK [7] = experiment: The minimum inhibitory concentration required to reduce Influenza A virus induced cytopathicity by 50% was measured on MDCK cells; conditions: Canis lupus familiaris; outline: as §1
E6SM [8] = experiment: The minimum inhibitory concentration required to reduce TK HSV-1 (B2006) virus induced cytopathicity by 50% in E6SM cells; conditions: Homo sapiens; outline: as §1
HEL [9] = experiment: The minimum inhibitory concentration required to reduce VZV(Oka) virus induced cytopathicity by 50% was measured on HEL cells; conditions: Homo sapiens; outline: as §1
[10] = tested on: Respiratory syncytial virus; experiment: The minimum inhibitory concentration required to reduce RSV(Long) virus induced cytopathicity by 50% in HeLa cells; conditions: human respiratory syncytial virus; outline: as §1
Vero [11] = experiment: The minimum inhibitory concentration required to reduce Arenavirus (Junin) induced cytopathicity by 50% was measured on Vero cells; conditions: Chlorocebus sabaeus; outline: as §1
E6SM [12] = experiment: The minimum inhibitory concentration required to reduce Vesicular Stomatitis Virus induced cytopathicity by 50% in E6SM cells; conditions: Homo sapiens; outline: as §1
HEL [13] = experiment: Tested for the concentration required to cause a microscopically detectable alteration of HEL cell morphology; conditions: Homo sapiens; read-out: MIC50
HEL [14] = experiment: The minimum inhibitory concentration required to reduce TK-VZV(YS-R) virus induced cytopathicity by 50% was measured on HEL cells; conditions: Homo sapiens; outline: as §1
E6SM [15] = experiment: The minimum inhibitory concentration required to reduce HSV-2(G) virus induced cytopathicity by 50% was measured on E6SM cells; conditions: Homo sapiens; outline: as §1
CCRF-CEM [16] = experiment: Tested for concentration required to cause a microscopically detectable alteration of CEM cell morphology; conditions: Homo sapiens
Vero [17] = experiment: The minimum inhibitory concentration required to reduce Arenavirus (Tacaribe) induced cytopathicity by 50% was measured on Vero cells; conditions: Chlorocebus sabaeus; outline: as §1
E6SM [18] = experiment: The minimum inhibitory concentration required to reduce HSV-1(KOS) virus induced cytopathicity by 50% was measured on E6SM cells; conditions: Homo sapiens; outline: as §1
HeLa [19] = experiment: The minimum inhibitory concentration required to reduce Vesicular Stomatitis Virus induced cytopathicity by 50% in HeLa cells; conditions: Homo sapiens; outline: as §1
HEL [20] = experiment: The minimum inhibitory concentration required to reduce CMV(Davis) virus induced cytopathicity by 50% was measured on HEL cells; conditions: Homo sapiens; outline: as §1
MDCK [21] = experiment: The minimum inhibitory concentration required to reduce Influenza B virus induced cytopathicity by 50% was measured on MDCK cells; conditions: Canis lupus familiaris; outline: as §1
MDCK [22] = experiment: Tested for the concentration required to cause a microscopically detectable alteration of MCDK cell morphology; conditions: Canis lupus familiaris; read-out: MIC50
Outline: (§3)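 Confluent E6SM, HeLa, Vero or MDCK cell cultures exposed to varying test-compound concentrations and examined microscopically. The value is the concentration causing a microscopically detectable alteration of normal cell morphology.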

E6SM [23] = experiment: The minimum inhibitory concentration required to reduce Vaccinia virus induced cytopathicity by 50% in E6SM cells; conditions: Homo sapiens; outline: as §1
HeLa [24] = experiment: The minimum inhibitory concentration required to reduce Polio-1 virus induced cytopathicity by 50% in HeLa cells; conditions: Homo sapiens; outline: as §1
Vero [25] = experiment: The minimum inhibitory concentration required to reduce Reo-1 virus (ATCC VR-230) induced cytopathicity by 50% was measured in Vero cells; conditions: Chlorocebus sabaeus; outline: as §1
Vero [26] = experiment: Tested for concentration required to cause a microscopically detectable alteration of Vero cell morphology; conditions: Chlorocebus sabaeus; read-out: MIC50; outline: as §3
HeLa [27] = experiment: The minimum inhibitory concentration required to reduce Coxsackie B4 virus induced cytopathicity by 50% in HeLa cells.; conditions: Homo sapiens; outline: as §1
HEL [28] = experiment: The minimum inhibitory concentration required to reduce CMV(AD-169) virus induced cytopathicity by 50% was measured on HEL cells; conditions: Homo sapiens; outline: as §1
Vero [29] = experiment: The minimum inhibitory concentration required to reduce Sindbis virus ([…]) induced cytopathicity by 50% in Vero cells; conditions: Chlorocebus sabaeus; outline: as §1
HeLa [30] = experiment: Tested for concentration required to cause a microscopically detectable alteration of HeLa cell morphology; conditions: Homo sapiens; read-out: MIC50; outline: as §3
Vero [31] = experiment: The minimum inhibitory concentration required to reduce forest virus (ATCC VR-67) induced cytopathicity by 50% in Vero cells; conditions: Chlorocebus sabaeus; outline: as §1
E6SM [32] = experiment: Tested for concentration required to cause a microscopically detectable alteration of E6SM cell morphology; conditions: Homo sapiens; read-out: MIC50; outline: as §3

SMILES | MIC50 (HEL [1]) | MIC50 (Vero [3]) | MIC50 (MDCK [7]) | MIC50 (HEL [9]) | MIC50 [10] | MIC50 (Vero [11]) | MIC50 (E6SM [12]) | Minimum cytotoxic concentration (MCC) (HEL [13]) | MIC50 (E6SM [15]) | MIC50 (Vero [17]) | MIC50 (E6SM [18]) | MIC50 (HeLa [19]) | MIC50 (HEL [20]) | MIC50 (MDCK [21]) | Minimum cytotoxic concentration (MDCK [22]) | MIC50 (E6SM [23]) | MIC50 (HeLa [24]) | MIC50 (Vero [25]) | Minimum cytotoxic concentration (Vero [26]) | MIC50 (HeLa [27]) | further results
Nc1ncnc2c1ccn2[C@H]1C[C@@H](O)[C@H](O)[C@@H]1O | > 40 µg/mL | 100 µg/mL (≈ 400 µM) | > 200 µg/mL | > 40 µg/mL | 100 µg/mL (≈ 400 µM) | > 20 µg/mL | 70 µg/mL (≈ 280 µM) | > 200 µg/mL | > 400 µg/mL | > 20 µg/mL | 300 µg/mL (≈ 1200 µM) | 300 µg/mL (≈ 1200 µM) | > 40 µg/mL | > 200 µg/mL | > 200 µg/mL | 150 µg/mL (≈ 599 µM) | > 400 µg/mL | > 200 µg/mL | > 400 µg/mL | > 400 µg/mL | MIC50 (CCRF-CEM [2]): > 500 µg/mL; MIC50 (E6SM [4]): 300 µg/mL (≈ 1200 µM); MIC50 (HEL [5]): > 40 µg/mL; MIC50 (CCRF-CEM [6]): > 500 µg/mL; MIC50 (E6SM [8]): 300 µg/mL (≈ 1200 µM); MIC50 (HEL [14]): > 40 µg/mL; MIC50 (CCRF-CEM [16]): > 500 µg/mL; MIC50 (HEL [28]): > 40 µg/mL; MIC50 (Vero [29]): > 200 µg/mL; Minimum cytotoxic concentration (HeLa [30]): > 400 µg/mL; MIC50 (Vero [31]): > 200 µg/mL; minimum cytotoxic concentration (microscopic alteration of cell morphology) (E6SM [32]): > 400 µg/mL
Nc1nccc2c1ncn2C1CC(O)C(O)C1O (single isomer, unassigned; (-)) | > 40 µg/mL | 1 µg/mL (≈ 4 µM) | 150 µg/mL (≈ 599 µM) | > 40 µg/mL | > 150 µg/mL | > 40 µg/mL | 0.7 µg/mL (≈ 2.8 µM) | > 200 µg/mL | > 400 µg/mL | > 40 µg/mL | > 400 µg/mL | 2 µg/mL (≈ 7.99 µM) | > 40 µg/mL | > 200 µg/mL | > 200 µg/mL | 0.4 µg/mL (≈ 1.6 µM) | > 400 µg/mL | 7 µg/mL (≈ 28 µM) | > 200 µg/mL | > 400 µg/mL | MIC50 (CCRF-CEM [2]): > 20 µg/mL; MIC50 (E6SM [4]): 300 µg/mL (≈ 1200 µM); MIC50 (HEL [5]): > 30 µg/mL; MIC50 (CCRF-CEM [6]): > 20 µg/mL; MIC50 (E6SM [8]): 300 µg/mL (≈ 1200 µM); MIC50 (HEL [14]): > 40 µg/mL; MIC50 (CCRF-CEM [16]): 27 µg/mL (≈ 108 µM); MIC50 (HEL [28]): > 40 µg/mL; MIC50 (Vero [29]): > 200 µg/mL; Minimum cytotoxic concentration (HeLa [30]): > 400 µg/mL; MIC50 (Vero [31]): > 200 µg/mL; minimum cytotoxic concentration (microscopic alteration of cell morphology) (E6SM [32]): > 400 µg/mL
Nc1ncnc2c1ncn2[C@@H]1C=C(CO)[C@@H](O)[C@H]1O [NEOPLANOCIN A] | 5 µg/mL (≈ 19 µM) | 0.2 µg/mL (≈ 0.76 µM) | 0.3 µg/mL (≈ 1.14 µM) | 4 µg/mL (≈ 15.2 µM) | > 1.2 µg/mL | 1 µg/mL (≈ 3.8 µM) | 2 µg/mL (≈ 7.6 µM) | 20 µg/mL | > 100 µg/mL | 1 µg/mL (≈ 3.8 µM) | 70 µg/mL (≈ 266 µM) | 2 µg/mL (≈ 7.6 µM) | 0.4 µg/mL (≈ 1.52 µM) | > 4 µg/mL | 4 µg/mL | 0.2 µg/mL (≈ 0.76 µM) | > 40 µg/mL | 0.7 µg/mL (≈ 2.66 µM) | 40 µg/mL | > 40 µg/mL | MIC50 (E6SM [4]): 70 µg/mL (≈ 266 µM); MIC50 (HEL [5]): 4 µg/mL (≈ 15.2 µM); MIC50 (E6SM [8]): 20 µg/mL (≈ 76 µM); MIC50 (HEL [14]): 3 µg/mL (≈ 11.4 µM); MIC50 (HEL [28]): 0.6 µg/mL (≈ 2.28 µM); MIC50 (Vero [29]): 2 µg/mL (≈ 7.6 µM); Minimum cytotoxic concentration (HeLa [30]): 1 µg/mL; MIC50 (Vero [31]): 7 µg/mL (≈ 26.6 µM); minimum cytotoxic concentration (microscopic alteration of cell morphology) (E6SM [32]): 100 µg/mL
Nc1ncnc2c1ncn2[C@@H]1C[C@H](O)[C@@H](O)[C@H]1O [NORARISTEROMYCIN] | > 50 µg/mL | 0.07 µg/mL (≈ 0.279 µM) | > 100 µg/mL | > 50 µg/mL | > 200 µg/mL | 6 µg/mL (≈ 23.9 µM) | 0.1 µg/mL (≈ 0.398 µM) | 50 µg/mL | > 400 µg/mL | 8 µg/mL (≈ 31.8 µM) | > 400 µg/mL | 0.2 µg/mL (≈ 0.796 µM) | 0.03 µg/mL (≈ 0.119 µM) | > 100 µg/mL | > 400 µg/mL | 0.04 µg/mL (≈ 0.159 µM) | > 400 µg/mL | 0.7 µg/mL (≈ 2.79 µM) | > 400 µg/mL | > 400 µg/mL | MIC50 (CCRF-CEM [2]): > 0.16 µg/mL; MIC50 (CCRF-CEM [6]): > 0.16 µg/mL; MIC50 (CCRF-CEM [16]): 0.4 µg/mL (≈ 1.59 µM); MIC50 (HEL [28]): 0.01 µg/mL (≈ 0.0398 µM); MIC50 (Vero [29]): > 400 µg/mL; Minimum cytotoxic concentration (HeLa [30]): > 400 µg/mL; MIC50 (Vero [31]): > 400 µg/mL; minimum cytotoxic concentration (microscopic alteration of cell morphology) (E6SM [32]): > 400 µg/mL
